Measured values taken from ChEMBL document CHEMBL4304834, “3-Amino-chromanes and Tetrahydroquinolines as Selective 5-HT2B, 5-HT7, or σ1 Receptor Ligands” (ACS Med Chem Lett, 2019).

Legend:
[1] = biological target: T1, 5-hydroxytryptamine receptor 1A (Homo sapiens, UniProt P08908); assay: Displacement of [3H]-Way100635 from human recombinant 5-HT1A expressed in stable CHO cells after 90 mins by microbeta scintillation counting method; type: cell-based
T1 sequence (P08908 whole entry): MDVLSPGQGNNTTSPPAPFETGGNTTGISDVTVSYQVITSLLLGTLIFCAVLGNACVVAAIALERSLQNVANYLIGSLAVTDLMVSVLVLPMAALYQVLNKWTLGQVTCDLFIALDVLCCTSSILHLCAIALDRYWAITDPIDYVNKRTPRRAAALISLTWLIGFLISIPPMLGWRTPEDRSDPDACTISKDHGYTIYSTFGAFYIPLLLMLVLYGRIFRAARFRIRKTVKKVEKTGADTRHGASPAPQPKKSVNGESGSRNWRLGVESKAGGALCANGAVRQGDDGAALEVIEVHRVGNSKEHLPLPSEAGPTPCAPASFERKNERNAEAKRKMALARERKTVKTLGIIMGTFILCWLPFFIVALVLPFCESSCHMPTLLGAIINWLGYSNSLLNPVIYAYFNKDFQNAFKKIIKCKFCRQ
Summary of the method: (§1)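 Run by NIMH Psychoactive Drug Screening Program. Otherwise, competition binding curves are generated and pKi is taken from a sigmoidal curve fit. Data are either triplicate measurements within one experiment, with the error from the fit, or the mean of repeated experiments, each run in triplicate.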

[2] = biological target: Histamine H1 receptor (Homo sapiens, UniProt P35367); assay: Displacement of [3H]-Pyrilamine from human recombinant histamine H1 receptor expressed in stable HEK cells after 90 mins by microbeta scintillation counting method; type: cell-based
Histamine H1 receptor, sequence (P35367 whole entry): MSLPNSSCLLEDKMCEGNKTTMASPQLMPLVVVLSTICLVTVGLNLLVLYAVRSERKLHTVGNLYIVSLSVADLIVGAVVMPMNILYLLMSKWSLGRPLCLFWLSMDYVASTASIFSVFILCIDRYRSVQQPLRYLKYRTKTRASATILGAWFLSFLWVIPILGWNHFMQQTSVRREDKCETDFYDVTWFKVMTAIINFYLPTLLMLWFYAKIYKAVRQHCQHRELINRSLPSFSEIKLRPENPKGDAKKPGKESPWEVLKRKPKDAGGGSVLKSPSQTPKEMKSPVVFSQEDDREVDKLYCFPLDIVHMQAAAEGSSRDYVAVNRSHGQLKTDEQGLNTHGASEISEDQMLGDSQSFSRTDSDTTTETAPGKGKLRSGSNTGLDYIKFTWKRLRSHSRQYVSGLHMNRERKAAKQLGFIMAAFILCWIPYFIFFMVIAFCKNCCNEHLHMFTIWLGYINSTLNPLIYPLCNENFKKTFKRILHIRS
Summary of the method: (§2)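 Radioligand binding was run by the NIMH Psychoactive Drug Screening Program. Compounds were first screened at 10 μM. Those giving ≥50% binding were taken to full competition curves. Ki is reported as pKi from a sigmoidal curve fit of triplicate measurements in a single experiment; the error is the curve-fit error.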

[3] = biological target: Delta-type opioid receptor (Homo sapiens, UniProt P41143); assay: Displacement of [3H]-DADLE from human recombinant DOR receptor expressed in stable HEK cells at 10 uM after 90 mins by microbeta scintillation counting method relative to control; type: cell-based
Delta-type opioid receptor, sequence (P41143 whole entry): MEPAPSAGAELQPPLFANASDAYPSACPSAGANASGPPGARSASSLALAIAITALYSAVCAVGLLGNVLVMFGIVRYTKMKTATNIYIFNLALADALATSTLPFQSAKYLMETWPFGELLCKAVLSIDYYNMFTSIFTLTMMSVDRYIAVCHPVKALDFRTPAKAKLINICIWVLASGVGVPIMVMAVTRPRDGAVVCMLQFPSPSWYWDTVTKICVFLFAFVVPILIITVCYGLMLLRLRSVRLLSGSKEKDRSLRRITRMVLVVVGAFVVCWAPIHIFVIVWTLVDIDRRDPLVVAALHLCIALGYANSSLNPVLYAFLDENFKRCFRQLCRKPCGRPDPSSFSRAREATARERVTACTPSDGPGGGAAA
Summary of the method: (§3)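 Radioligand binding run by the NIMH Psychoactive Drug Screening Program. […] Otherwise Ki comes from sigmoidal curve fits of triplicate measurements in a single experiment, or is averaged over repeated experiments each run in triplicate.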

[4] = biological target: T2, Alpha-1A adrenergic receptor (Homo sapiens) (UniProt P35348); assay: Displacement of [3H]-Prazosin from human recombinant adrenergic alpha1A receptor expressed in cells at 10 uM after 90 mins by microbeta scintillation counting method relative to control; type: cell-based
T2 sequence (whole entry): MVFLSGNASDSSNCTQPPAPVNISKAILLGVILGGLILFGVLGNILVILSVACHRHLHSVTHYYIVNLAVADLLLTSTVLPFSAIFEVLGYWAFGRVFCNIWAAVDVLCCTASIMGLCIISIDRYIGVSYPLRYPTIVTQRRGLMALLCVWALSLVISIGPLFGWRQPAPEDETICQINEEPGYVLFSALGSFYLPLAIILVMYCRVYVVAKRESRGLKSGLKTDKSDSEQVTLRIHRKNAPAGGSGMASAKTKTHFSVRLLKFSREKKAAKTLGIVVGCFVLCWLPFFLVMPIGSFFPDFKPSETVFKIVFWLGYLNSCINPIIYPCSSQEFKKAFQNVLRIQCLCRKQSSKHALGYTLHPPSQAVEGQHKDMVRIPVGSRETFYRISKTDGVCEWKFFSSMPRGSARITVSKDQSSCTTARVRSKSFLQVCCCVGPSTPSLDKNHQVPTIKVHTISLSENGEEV

[5] = biological target: T3, D(4) dopamine receptor (Homo sapiens, UniProt P21917); assay: Displacement of [3H]-methylspiperone from human recombinant dopamine D4 receptor expressed in Stable HEK cells after 90 mins by microbeta scintillation counting method; type: cell-based; summary of the method: as §2
T3 sequence (P21917 whole entry): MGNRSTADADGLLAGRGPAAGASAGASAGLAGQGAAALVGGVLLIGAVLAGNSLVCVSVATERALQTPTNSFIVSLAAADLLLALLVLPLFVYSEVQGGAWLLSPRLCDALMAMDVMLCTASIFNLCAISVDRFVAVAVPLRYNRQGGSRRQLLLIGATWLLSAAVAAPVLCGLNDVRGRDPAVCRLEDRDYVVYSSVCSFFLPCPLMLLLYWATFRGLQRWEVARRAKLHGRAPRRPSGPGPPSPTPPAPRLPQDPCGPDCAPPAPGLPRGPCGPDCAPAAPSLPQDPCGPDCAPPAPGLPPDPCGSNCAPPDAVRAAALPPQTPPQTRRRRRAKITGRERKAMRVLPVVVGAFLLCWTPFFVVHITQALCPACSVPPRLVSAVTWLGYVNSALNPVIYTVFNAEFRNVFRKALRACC

[6] = biological target: D(2) dopamine receptor (Homo sapiens, UniProt P14416); assay: Displacement of [3H]-N-methylspiperone from human recombinant dopamine D2 receptor expressed in stable fibroblast cells at 10 uM after 90 mins by microbeta scintillation counting method relative to control; type: cell-based; summary of the method: as §3
D(2) dopamine receptor, sequence (P14416 whole entry): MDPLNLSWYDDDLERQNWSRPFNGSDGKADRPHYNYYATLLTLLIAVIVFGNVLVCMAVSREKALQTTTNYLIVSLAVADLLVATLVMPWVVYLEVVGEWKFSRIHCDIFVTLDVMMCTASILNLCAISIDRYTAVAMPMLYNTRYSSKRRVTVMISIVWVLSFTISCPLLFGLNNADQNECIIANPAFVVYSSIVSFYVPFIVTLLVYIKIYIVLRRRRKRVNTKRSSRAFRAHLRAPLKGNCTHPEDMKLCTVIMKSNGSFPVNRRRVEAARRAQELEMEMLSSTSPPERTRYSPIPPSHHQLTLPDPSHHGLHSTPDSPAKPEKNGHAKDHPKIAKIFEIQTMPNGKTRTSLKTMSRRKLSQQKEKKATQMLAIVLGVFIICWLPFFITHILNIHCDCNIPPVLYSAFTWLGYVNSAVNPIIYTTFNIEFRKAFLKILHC

[7] = biological target: 5-hydroxytryptamine receptor 7 (Homo sapiens, UniProt P34969); assay: Displacement of [3H]-LSD from human recombinant 5-HT7 receptor expressed in stable HEK cells after 90 mins by microbeta scintillation counting method; type: cell-based; summary of the method: as §1
5-hydroxytryptamine receptor 7, sequence (P34969 whole entry): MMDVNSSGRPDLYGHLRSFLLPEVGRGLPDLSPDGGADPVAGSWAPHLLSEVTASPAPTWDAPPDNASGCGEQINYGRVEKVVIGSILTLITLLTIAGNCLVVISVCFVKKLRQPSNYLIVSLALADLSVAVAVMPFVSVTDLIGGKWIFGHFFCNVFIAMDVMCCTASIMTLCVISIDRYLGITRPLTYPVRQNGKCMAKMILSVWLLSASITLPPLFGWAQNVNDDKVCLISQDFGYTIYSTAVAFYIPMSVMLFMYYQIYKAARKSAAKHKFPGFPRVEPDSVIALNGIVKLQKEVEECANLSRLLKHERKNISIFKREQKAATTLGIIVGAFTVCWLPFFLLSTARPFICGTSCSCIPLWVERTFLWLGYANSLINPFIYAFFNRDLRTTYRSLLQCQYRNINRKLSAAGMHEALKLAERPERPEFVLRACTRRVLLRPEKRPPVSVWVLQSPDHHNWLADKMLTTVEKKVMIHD

[8] = biological target: 5-hydroxytryptamine receptor 1E (Homo sapiens, UniProt P28566); assay: Displacement of [3H]-HT from human recombinant 5-HT1E receptor expressed in stable HEK cells at 10 uM after 90 mins by microbeta scintillation counting method relative to control; type: cell-based; summary of the method: as §3
5-hydroxytryptamine receptor 1E, sequence (P28566 whole entry): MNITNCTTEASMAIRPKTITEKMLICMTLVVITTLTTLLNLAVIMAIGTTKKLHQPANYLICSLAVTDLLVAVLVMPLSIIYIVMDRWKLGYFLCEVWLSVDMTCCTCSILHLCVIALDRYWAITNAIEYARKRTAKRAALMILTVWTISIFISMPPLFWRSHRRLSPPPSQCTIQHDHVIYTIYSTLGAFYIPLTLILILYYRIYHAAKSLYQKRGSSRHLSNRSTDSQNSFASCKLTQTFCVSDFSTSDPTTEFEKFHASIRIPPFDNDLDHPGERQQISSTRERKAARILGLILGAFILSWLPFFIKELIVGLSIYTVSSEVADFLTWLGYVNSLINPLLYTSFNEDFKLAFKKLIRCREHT

[9] = biological target: T4, 5-hydroxytryptamine receptor 2C (Homo sapiens, UniProt P28335); assay: Displacement of [3H]-Mesulergine from human recombinant 5-HT2C receptor expressed in HEKT cells after 90 mins by microbeta scintillation counting method; type: cell-based; summary of the method: as §3
T4 sequence (P28335 whole entry): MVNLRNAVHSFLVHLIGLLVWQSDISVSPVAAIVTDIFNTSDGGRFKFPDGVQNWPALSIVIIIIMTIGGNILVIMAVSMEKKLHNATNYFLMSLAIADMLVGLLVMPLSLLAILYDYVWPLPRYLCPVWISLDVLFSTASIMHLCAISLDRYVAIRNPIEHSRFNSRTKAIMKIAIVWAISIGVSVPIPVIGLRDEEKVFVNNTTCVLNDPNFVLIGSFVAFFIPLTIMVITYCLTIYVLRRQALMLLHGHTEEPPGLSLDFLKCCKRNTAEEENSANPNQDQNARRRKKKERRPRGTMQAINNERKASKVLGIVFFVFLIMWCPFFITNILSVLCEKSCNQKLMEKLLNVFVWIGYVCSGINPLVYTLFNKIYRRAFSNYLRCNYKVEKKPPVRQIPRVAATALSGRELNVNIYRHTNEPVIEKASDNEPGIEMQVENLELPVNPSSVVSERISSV

[10] = biological target: Histamine H2 receptor (Homo sapiens, UniProt P25021); assay: Displacement of [125I]-Iodoaminopotentidine from human recombinant histamine H2 receptor expressed in stable HEK cells after 90 mins by microbeta scintillation counting method; type: cell-based; summary of the method: as §3
Histamine H2 receptor, sequence (P25021 whole entry): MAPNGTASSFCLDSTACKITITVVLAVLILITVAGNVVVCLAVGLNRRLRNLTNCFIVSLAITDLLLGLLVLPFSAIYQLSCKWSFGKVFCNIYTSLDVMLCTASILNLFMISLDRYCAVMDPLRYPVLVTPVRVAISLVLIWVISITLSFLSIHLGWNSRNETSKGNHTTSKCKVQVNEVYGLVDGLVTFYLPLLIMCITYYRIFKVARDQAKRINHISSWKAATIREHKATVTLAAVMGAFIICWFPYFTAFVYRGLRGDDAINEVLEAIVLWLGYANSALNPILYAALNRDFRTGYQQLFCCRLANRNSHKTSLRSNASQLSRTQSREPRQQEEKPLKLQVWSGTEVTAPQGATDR

[11] = organism: Rattus norvegicus; assay: Displacement of [3H]-PK11195 from PBR receptor in rat brain at 10 uM incubated for 90 mins by microbeta scintillation counting method relative to control; type: tissue-based; summary of the method: as §3

| Structure (SMILES) | Ki ([1]; read-out: pKi (converted)) [µM] | Ki [2] [µM] | inhibition [3] [%] | inhibition [4] [%] | Ki [5] [µM] | inhibition [6] [%] | Ki ([7]; read-out: pKi (converted)) [µM] | inhibition [8] [%] | Ki [9] [µM] | Ki [10] [µM] | inhibition [11] [%] | Ki ([1]; cho, read-out: Ki) [µM] | Ki ([7]; read-out: Ki) [µM] | Ki ([1]; read-out: Ki) [µM] |
| --- | --- | --- | --- | --- | --- | --- | --- | --- | --- | --- | --- | --- | --- | --- |
| CC[C@H]1c2cc(C)ccc2OC[C@@]1(C)N (racemic) | 2 | > 10 | < 50 | < 50 | > 10 | < 50 | > 10 | < 50 | 2.51 | > 10 | < 50 | – | – | – |
| C[C@@]12CN(c3ccccc3)c3ccccc3[C@@H]1CCN2 (racemic) | > 10 | > 10 | – | – | > 10 | – | – | – | > 10 | 2 | – | > 10 | 0.0063 | – |
| CC[C@H]1c2cc(OC)ccc2CC[C@@]1(C)N (racemic) | 0.631 | 3.16 | < 50 | < 50 | > 10 | < 50 | > 10 | < 50 | 2.51 | > 10 | < 50 | – | – | – |
| COc1cc(OC)c2c(c1)OC[C@@]1(C)NCC[C@@H]21 (racemic) | 1 | > 10 | < 50 | < 50 | > 10 | < 50 | 1.26 | < 50 | 1.58 | > 10 | < 50 | – | – | – |
| CC[C@H]1c2ccccc2N(c2ccccc2)C[C@@]1(C)N (racemic) | – | > 10 | – | – | 2 | – | 1 | – | 3.98 | > 10 | – | – | – | 0.074 |
